Laboratory results taken from ChEMBL document CHEMBL1121790, “Proposed dopaminergic pharmacophore of lergotrile, pergolide, and related ergot alkaloid derivatives” (1981).
The source made the active and inactive calls. No cut-off for these calls is given here.

Legend:
Felis catus [1] = assay: Potency relative to apomorphine at 3 mg/kg in anaesthetized cat; format: functional
Felis catus [2] = assay: Compound was tested for percentage increase in mean arterial blood pressure at 10 mg/kg in anaesthetized cat; format: functional, Artery
Summary of the method: (§1)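 Pentobarbital sodium (30 mg/kg, intrathorax) anaesthetised cats; arterial pressure from right femoral artery via pressure transducer. Compound given iv, doses spaced 0.48 log units. Change in mean arterial pressure (increase, i.e. transient primary pressor phase, and decrease) and in resting heart rate expressed as % of resting control; resting pressure (mmHg) and heart rate (beats/min) also recorded.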

Felis catus [3] = assay: Compound was tested for inhibitory effect reversed by haloperidol (100 ug/kg) at 3 mg/kg in anaesthetized cat; yes; format: functional, organism-based; parameters: dose 3 mg/kg
Summary of the method: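 Pentobarbital sodium (30 mg/kg) anaesthetised cats; arterial pressure recorded from the right femoral artery. Postganglionic cardioaccelerator nerve stimulated at 2 Hz with 5 ms pulses at supramaximal voltage, in 20-30 s trains. After stable controls, compound was given iv in doses spaced at 0.48 log intervals. Haloperidol (100 μg/kg iv) was then given and inhibition of nerve-evoked tachycardia redetermined.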

Felis catus [4] = assay: Compound was tested for percentage decrease in mean arterial blood pressure at 3 mg/kg in anaesthetized cat; format: functional, Artery; summary of the method: as §1
Felis catus [5] = assay: Compound was tested for percentage increase in mean arterial blood pressure at 30 mg/kg in anaesthetized cat; format: functional, Artery; summary of the method: as §1
Felis catus [6] = assay: Compound was tested for percentage decrease in heart rate at 3 mg/kg in anaesthetized cat; format: functional; summary of the method: as §1
Felis catus [7] = assay: Compound was tested for percentage decrease in heart rate at 10 mg/kg in anaesthetized cat; format: functional; summary of the method: as §1
Felis catus [8] = assay: Compound was tested for neuronal inhibition of postganglionic cardio accelerator nerve stimulation in anaesthetized cat at 2 Hz frequency at 3 mg/kg; format: functional; settings: Heart
Summary of the method: (§2)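 Cats anaesthetised with pentobarbital sodium (30 mg/kg, intrathorax); arterial pressure recorded from right femoral artery. Postganglionic cardioaccelerator nerve stimulated at 2 Hz, 5 ms pulses, supramaximal voltage, 20-30 s trains. After stable controls, compound given iv in doses spaced 0.48 log units; inhibition of stimulation-induced tachycardia measured. Haloperidol 100 μg iv at end, inhibition redetermined. ID50 by probit analysis.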

Felis catus [9] = assay: Compound was tested for percentage decrease in mean arterial blood pressure at 10 mg/kg in anaesthetized cat (resting mean arterial pressure (mmHg)); format: functional, Artery; summary of the method: as §1
Felis catus [10] = assay: Compound was tested for percentage decrease in heart rate at 30 mg/kg in anaesthetized cat; format: functional; summary of the method: as §1
Felis catus [11] = assay: Compound was tested for neuronal inhibition of postganglionic cardio accelerator nerve stimulation in anaesthetized cat at 2 Hz frequency at 30 mg/kg; format: functional; settings: Heart; summary of the method: as §2
Felis catus [12] = assay: Compound was tested for percentage decrease in mean arterial blood pressure at 30 mg/kg in anaesthetized cat; format: functional, Artery; summary of the method: as §1
Felis catus [13] = assay: Compound was tested for neuronal inhibition of postganglionic cardio accelerator nerve stimulation in anaesthetized cat at 2 Hz frequency at 10 mg/kg; format: functional; settings: Heart; summary of the method: as §2
Felis catus [14] = assay: Compound was tested for percentage increase in mean arterial blood pressure at 3 mg/kg in anaesthetized cat; format: functional, Artery; summary of the method: as §1
Felis catus [15] = assay: Sympathetic neuronal inhibiting activity in anaesthetized cat 3 at mg/kg; format: functional; settings: Sympathetic neuron, read-out: ID50 (the source's name); summary of the method: as §2
Felis catus [16] = assay: Potency relative to apomorphine at 30 mg/kg in anaesthetized cat; format: functional
Felis catus [17] = assay: Compound was tested for percentage decrease in heart rate at 300 mg/kg in anaesthetized cat; format: functional; summary of the method: as §1
Felis catus [18] = assay: Compound was tested for percentage decrease in mean arterial blood pressure at 300 mg/kg in anaesthetized cat; format: functional, Artery; summary of the method: as §1
Felis catus [19] = assay: Compound was tested for neuronal inhibition of postganglionic cardio accelerator nerve stimulation in anaesthetized cat at 2 Hz frequency at 300 mg/kg; format: functional; settings: Heart; summary of the method: as §2
Felis catus [20] = assay: Compound was tested for inhibitory effect reversed by haloperidol (100 ug/kg) at […] in anaesthetized cat; Yes; format: functional, organism-based; summary of the method: as §2
Felis catus [21] = assay: Compound was tested for neuronal inhibition of postganglionic cardio accelerator nerve stimulation in anaesthetized cat at 2 Hz frequency at 100 mg/kg; format: functional; settings: Heart; summary of the method: as §2
Felis catus [22] = assay: Compound was tested for percentage decrease in heart rate at 100 mg/kg in anaesthetized cat; format: functional; summary of the method: as §1
Felis catus [23] = assay: Sympathetic neuronal inhibiting activity in anaesthetized cat at 30 mg/kg; format: functional; settings: Sympathetic neuron, read-out: ID50 (the source's name); summary of the method: as §2
Felis catus [24] = assay: Compound was tested for percentage decrease in mean arterial blood pressure at 100 mg/kg in anaesthetized cat; format: functional, Artery; summary of the method: as §1
Felis catus [25] = assay: Potency relative to apomorphine at […] in anaesthetized cat; 0.07-0.33; format: functional
Felis catus [26] = assay: Compound was tested for percentage increase in mean arterial blood pressure at 100 mg/kg in anaesthetized cat; format: functional, Artery; summary of the method: as §1
Felis catus [27] = assay: Sympathetic neuronal inhibiting activity in anaesthetized cat 30 at mg/kg; 0.12-0.33; format: functional; settings: Sympathetic neuron, read-out: ID50 (the source's name); summary of the method: as §2
Felis catus [28] = assay: Compound was tested for percentage increase in mean arterial blood pressure at 300 mg/kg in anaesthetized cat; format: functional, Artery; summary of the method: as §1
Felis catus [29] = assay: Compound was tested for percentage decrease in heart rate at […] in anaesthetized cat (resting heart rate (beats/min)); format: functional; summary of the method: as §1
Felis catus [30] = assay: Compound was tested for percentage decrease in mean arterial blood pressure at 100 mg/kg in anaesthetized cat (resting mean arterial pressure (mmHg)); format: functional, Artery; summary of the method: as §1

SMILES	Increase (Felis catus [5]) [%]	Decrease (Felis catus [10]) [%]	inhibition in vivo at 30 mg/kg (Felis catus [11]) [%]	Decrease (Felis catus [12]) [%]	Decrease (Felis catus [17]) [%]	Decrease (Felis catus [18]) [%]	inhibition in vivo at 300 mg/kg (Felis catus [19]) [%]	Inhibitory effect (Felis catus [20])	inhibition in vivo at 100 mg/kg (Felis catus [21]) [%]	further results
CCCN1C[C@H](CSC)C[C@@H]2c3cccc4[nH]cc(c34)C[C@H]21 [PERGOLIDE]	52	80	80	6	–	–	–	–	–	Ratio (Felis catus [1]): 1.13; Increase (Felis catus [2]): 15%; Inhibitory effect (Felis catus [3]): Active; Decrease (Felis catus [4]): 5%; Decrease (Felis catus [6]): 23%; Decrease (Felis catus [7]): 59%; inhibition in vivo at 3 mg/kg (Felis catus [8]): 23%; Decrease (Felis catus [9]): 8%; inhibition in vivo at 10 mg/kg (Felis catus [13]): 59%; Increase (Felis catus [14]): 5%; ED50 (Felis catus [15]): 0.02 µmol/kg
CN1C[C@H](CC#N)C[C@@H]2c3cccc4[nH]c(Cl)c(c34)C[C@H]21 [LERGOTRILE]	–	11	21	22	12	38	69	Yes	57	Ratio (Felis catus [16]): 0.08; Decrease (Felis catus [22]): 10%; ED50 (Felis catus [23]): 0.27 µmol/kg; Decrease (Felis catus [24]): 34%
CNCCc1cccc2[nH]ccc12	6	7	29	11	10	10	77	Yes	60	Ratio (Felis catus [25]): 0.14; Increase (Felis catus [26]): 16%; ED50 (Felis catus [27]): 0.22 µmol/kg; Increase (Felis catus [28]): 41%; Decrease (Felis catus [29]): 12%; Decrease (Felis catus [30]): 18%
